According to ChEMBL document CHEMBL1649273, “In vivo activity of a novel anti-methicillin-resistant Staphylococcus aureus cephalosporin, ceftaroline, against vancomycin-susceptible and -resistant Enterococcus faecalis strains in a rabbit endocarditis model: a comparative study with linezolid and vancomycin” (2009):
Activity calls are given as the source filed them. No cut-off for these calls is given here.

What was measured:
Enterococcus faecalis [1] = test: Antibacterial activity against vancomycin-susceptible Enterococcus faecalis EF 12704 infected in New Zealand White rabbit assessed as log reduction of bacterial count in aortic valve vegetations at 10 mg/kg, administered through ear vein every 12 hrs for 4 days; format: functional
Method in brief: (§1)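 New Zealand White rabbits were anesthetized and given left-ventricular catheters. Endocarditis was induced 24 h later with 10^8 CFU E. faecalis. From 24 h post-inoculation, drug was given via the marginal ear vein by computer-controlled pump, simulating human pharmacokinetics of 600 mg every 12 h (10 mg/kg/12 h). After 4 days, aortic vegetations were excised, weighed, homogenized in 0.5 ml saline and cultured quantitatively on agar for 24 h at 37°C.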

Enterococcus faecalis [2] = test: Antibacterial activity against vancomycin-susceptible Enterococcus faecalis EF 12704 infected in New Zealand White rabbit assessed as reduction of bacterial count in aortic valve vegetations at 10 mg/kg, administered through ear vein every 12 hrs for 4 days (reference value: 8.56 +/- 0.74 CFU/g); format: functional; method in brief: as §1
Enterococcus faecalis [3] = test: Antibacterial activity against vancomycin-susceptible Enterococcus faecalis EF 12704 assessed as log reduction in bacterial count at 12 mg/l after 24 hrs by time kill assay; format: functional
Method in brief: (§2)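 Time-kill experiments used an inoculum of 5 × 10^6 CFU/ml, with bacterial counts followed over 24 h.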

Enterococcus faecalis [4] = test: Antibacterial activity against vancomycin-susceptible Enterococcus faecalis EF 12704 assessed as bactericidal activity at 25 mg/l after 24 hrs by time kill assay; format: functional, organism-based; method in brief: as §2
Enterococcus faecalis [5] = test: Antibacterial activity against vancomycin-resistant Enterococcus faecalis EF NJ1 assessed as bactericidal activity at 25 mg/l after 24 hrs by time kill assay; format: functional, organism-based; method in brief: as §2
Enterococcus faecalis [6] = test: Antibacterial activity against vancomycin-resistant Enterococcus faecalis EF NJ1 infected in New Zealand White rabbit assessed as log reduction of bacterial count in aortic valve vegetations at 10 mg/kg, administered through ear vein every 12 hrs for 4 days; format: functional; method in brief: as §1
Enterococcus faecalis [7] = test: Antibacterial activity against vancomycin-susceptible Enterococcus faecalis EF 12704 infected in New Zealand White rabbit assessed as reduction of bacterial count in aortic valve vegetations administered through ear vein every 12 hrs for 4 days (reference value: 8.56 +/- 0.74 CFU/g); format: functional
Enterococcus faecalis [8] = test: Antibacterial activity against vancomycin-resistant Enterococcus faecalis EF NJ1 infected in New Zealand White rabbit assessed as reduction of bacterial count in aortic valve vegetations administered through ear vein every 12 hrs for 4 days (reference value: 8.60 +/- 0.54 CFU/g); format: functional

Row | Compound | log10CFU/g (Enterococcus faecalis [1]) | log10CFU/g (Enterococcus faecalis [2]) | log10CFU/ml (Enterococcus faecalis [3]) | Activity (Enterococcus faecalis [4]) | Activity (Enterococcus faecalis [5]) | log10CFU/g (Enterococcus faecalis [6]) | log10CFU/g (Enterococcus faecalis [7]) | log10CFU/g (Enterococcus faecalis [8])
1 | CC(=O)NC[C@H]1CN(c2ccc(N3CCOCC3)c(F)c2)C(=O)O1 [LINEZOLID] | >3 | 6.88 | 1 |  |  |  |  | 
2 | CN[C@H](CC(C)C)C(=O)N[C@H]1C(=O)N[C@@H](CC(N)=O)C(=O)N[C@H]2C(=O)N[C@H]3C(=O)N[C@H](C(=O)N[C@H](C(=O)O)c4cc(O)cc(O)c4-c4cc3ccc4O)[C@H](O)c3ccc(c(Cl)c3)Oc3cc2cc(c3O[C@@H]2O[C@H](CO)[C@@H](O)[C@H](O)[C@H]2O[C@H]2C[C@](C)(N)[C@H](O)[C@H](C)O2)Oc2ccc(cc2Cl)[C@H]1O [VANCOMYCIN] | 2 |  |  | inactive | inactive | 2 | 6.7 | 8.01
